Among the data in the array DNA melting data of Ke et al. (doi:10.1101/2024.01.08.574731) are Tm and folding enthalpy values, retold here.

Data set [1] is described as follows: melting temperature; fluorescence melt of hairpins on a sequencing array, two-state fit, raised by 9.35 °C to match UV melts. The note with it: sodium 0.088 M. An outline of the steps: (§1)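 Melting temperature and folding enthalpy were obtained by bootstrapped two-state fitting. Fits used Cy3 fluorescence of library hairpins with annealed Cy3 and quencher oligos on a sequenced MiSeq flow cell, imaged in 50 mM Na-HEPES pH 8.0, 25 mM NaCl in 2.5 °C steps up to 60 °C and normalised to pre-quench Cy3 and control constructs. Four replicates were combined by inverse-variance weighting, and fitted temperatures were raised by 9.35 °C to match UV melts.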

A short description of data set [2]: folding enthalpy; higher = less favourable; fluorescence melt of hairpins on a sequencing array, two-state fit. The note with it: sodium 0.088 M. The method in brief: as §1

With GCTCCTCGAAAGAGAGC (((.(((....)))))), in data set [1], the Tm was 49.2 °C. For the same sequence, the folding enthalpy in data set [2] was -30 kcal/mol.

With GCTCCTCGAAAGAGCAGC (((.(((....))).))), the Tm in data set [1] was 40.6 °C. Further, the folding enthalpy in data set [2] was -21.5 kcal/mol.

GCTCCTGAAAAGGAGC ((((((....)))))): in data set [1], the Tm was 68.5 °C. For the same sequence, the folding enthalpy in data set [2] was -42.6 kcal/mol.

In the case of GCTCGAGGAAACTTGGGC ((.(.((....)).).)), the Tm in data set [1] is 37.4 °C. Also, in data set [2], the folding enthalpy was -19.4 kcal/mol.

Regarding GCTCGCCGAAAGGCAGC (((.(((....)))))), in data set [1], the Tm came out at 62.6 °C. For the same sequence, the folding enthalpy in data set [2] is -19.9 kcal/mol.

Turning to GCTCGCGAAAGCGAAGC ((((((....))).))), the Tm in data set [1] amounted to 65.3 °C. In addition, the folding enthalpy in data set [2] is -17.6 kcal/mol.

Regarding GCTCGCGAAAGCGAGAGC ((((((....)))..))), in data set [1], the Tm was 66.7 °C. The folding enthalpy in data set [2] was -9.87 kcal/mol.

As to GCTCGCGAAAGCGGAAGC ((((((....)))..))), the Tm in data set [1] was 53.2 °C. Moreover, the folding enthalpy in data set [2] was -16.3 kcal/mol.

Regarding GCTCGCGAAAGCGTAAGC ((((((....)))..))), the Tm in data set [1] is 51.3 °C. In addition, in data set [2], the folding enthalpy is -13.4 kcal/mol.

On to GCTCGCGAAAGCGTCAGC ((((((....)))..))), for which the Tm in data set [1] turned out to be 41.4 °C. The folding enthalpy in data set [2] is -12.3 kcal/mol.

Consider GCTCGCGGAAACGCAAGC (((.(((....))).))), for which the Tm in data set [1] stood at 49.8 °C. Moreover, the folding enthalpy in data set [2] was -28.7 kcal/mol.

Consider GCTCGGCGAAAGCAGCGC ((.(.((....)).).)), for which the Tm in data set [1] is 58.5 °C. Moreover, the folding enthalpy in data set [2] is -14 kcal/mol.

Consider GCTCGGCGAAAGCAGGGC ((.(.((....)).).)), for which the Tm in data set [1] was 67.7 °C. Moreover, the folding enthalpy in data set [2] is -14 kcal/mol.

Turning to GCTCGGCGAAAGCCCCGC ((..(((....)))..)), the Tm in data set [1] is 44.6 °C. The folding enthalpy in data set [2] is -4.44 kcal/mol.

Regarding GCTCGGCGAAAGCCCGGC ((..(((....)))..)), in data set [1], the Tm is 56.9 °C. Also, the folding enthalpy in data set [2] was -7.98 kcal/mol.

For the sequence GCTCGGCGAAAGCCCTGC ((..(((....)))..)), the Tm in data set [1] was 53.4 °C. Further, the folding enthalpy in data set [2] was -7.65 kcal/mol.

GCTCGGCGAAAGCGCAGC (((..((....))..))): the Tm in data set [1] came to 51.1 °C. Also, the folding enthalpy in data set [2] is -9.7 kcal/mol.

For GCTCGGCGAAAGCTTAGC (((..((....))..))), the Tm in data set [1] was found to be 40.9 °C. Also, the folding enthalpy in data set [2] was -15.3 kcal/mol.

In the case of GCTCGGGCGAAAGCCAGC (((..(((....)))))), the Tm in data set [1] is 52 °C. The folding enthalpy in data set [2] is -8.16 kcal/mol.

As for GCTCGTCGAAAGACAGC (((.(((....)))))), the Tm in data set [1] came to 51.4 °C. In addition, the folding enthalpy in data set [2] was -29.6 kcal/mol.

For the sequence GCTCGTGGAAACACAAGC (((.(((....))).))), the Tm in data set [1] was 43.9 °C. For the same sequence, in data set [2], the folding enthalpy was -20 kcal/mol.

As to GCTCGTGGAAACACGGGC ((.((((....)))).)), the Tm in data set [1] came to 62.2 °C. Also, the folding enthalpy in data set [2] was -37.1 kcal/mol.

As for GCTCTACGAAAGTAAAGC (((.(((....))).))), the Tm in data set [1] came out at 38.4 °C. The folding enthalpy in data set [2] was -22.9 kcal/mol.

Regarding GCTCTCACGAAAGTGAGC (((..(((....)))))), in data set [1], the Tm was 35.8 °C. The folding enthalpy in data set [2] was -7.6 kcal/mol.

GCTCTCCCGAAAGGGAGC (((..(((....)))))): the Tm in data set [1] came out at 33 °C. Also, in data set [2], the folding enthalpy was -7.28 kcal/mol.

For GCTCTCGAAAGAGAAGC ((((((....))).))), the Tm in data set [1] turned out to be 49.8 °C. In data set [2], the folding enthalpy is -22 kcal/mol.

In the case of GCTCTCGAAAGAGATAGC ((((((....)))..))), the Tm in data set [1] was 41.8 °C. Moreover, in data set [2], the folding enthalpy is -22.6 kcal/mol.

Take GCTCTCGAAAGAGCTAGC ((((((....)))..))): the Tm in data set [1] was 50.3 °C. Moreover, the folding enthalpy in data set [2] was -15.5 kcal/mol.

With GCTCTCGAAAGAGGTAGC ((((((....)))..))), the Tm in data set [1] is 38.4 °C. Also, the folding enthalpy in data set [2] was -25.4 kcal/mol.

GCTCTCGAAAGAGTGAGC ((((((....)))..))): the Tm in data set [1] turned out to be 41.6 °C. Further, in data set [2], the folding enthalpy is -26 kcal/mol.

Consider GCTCTCGGAAACGGGAGC ((((.((....)).)))), for which the Tm in data set [1] worked out at 57.4 °C. The folding enthalpy in data set [2] is -41.3 kcal/mol.

GCTCTGCGAAAGCAAGC (((.(((....)))))): the Tm in data set [1] was determined as 48.2 °C. Moreover, the folding enthalpy in data set [2] is -16.8 kcal/mol.

For the sequence GCTCTGCGAAAGCGCAGC (((..((....))..))), the Tm in data set [1] amounted to 37.6 °C. In addition, the folding enthalpy in data set [2] is -11.4 kcal/mol.

With GCTCTGCGAAAGCGTAGC (((..((....))..))), the Tm in data set [1] stood at 38.2 °C. Further, the folding enthalpy in data set [2] was -17.6 kcal/mol.

On to GCTCTGGGAAACCAGAAC (.(((((....))))).), for which the Tm in data set [1] came out at 37.1 °C. Also, in data set [2], the folding enthalpy is -16.9 kcal/mol.

As for GCTCTGGGAAACCAGAGC (((((((....))))))), in data set [1], the Tm turned out to be 69 °C. Further, the folding enthalpy in data set [2] was -42.5 kcal/mol.

Consider GCTCTTCGAAAGAATAGC (((.(((....))).))), for which the Tm in data set [1] was 38.5 °C. Also, in data set [2], the folding enthalpy is -30.7 kcal/mol.
